# Screening data from PubChem.
# UPR CHOP act – activators of apoptotic arm of unfolded protein response (CHOP). CHO-CHOP luciferase reporter, UPR activation, luminescence; percent of tunicamycin response over DMSO baseline. activation, % at 10 µM. hit rate 0.34% among 330,000;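 active means at 10 µM dose, activation of 40% or more, normalized to positive control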;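 further: 100% = tunicamycin at 10 µg/mL and 0% = DMSO alone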
#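 System: CHO CHOP reporter cells. Amount: 500 cells per well. Buffer or medium: F12 medium, 10% FBS. Compound dosing: one dose, 10 µM in 0.5% DMSO. Incubation: 6 h compound exposure at 37 °C after overnight seeding. Technique: Steady-Glo luciferase luminescence. Benchmarks: tunicamycin and DMSO controls.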
# CHOP inhibitor – CHOP inhibition in unfolded protein response; CHO-K1 CHOP-promoter luciferase, tunicamycin-induced, 15-18 h; inhibition, % at 10 µM; hit rate 3.8% among 220,000; AID 2732;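 active means compounds that reduced the stress-induced luciferase reporter signal by more than about 70% of percent inhibition, limit read from the data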;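 further: 0% = tunicamycin plus vehicle and 100% = wells without tunicamycin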
# UPR XBP1 act – activators of adaptive arm of unfolded protein response (XBP1); CHO-XBP1 luciferase reporter, IRE1-XBP1 UPR activation, luminescence; percent of tunicamycin response, DMSO as zero; activation, % at 20 µM; hit rate 0.33% among 330,000; AID 463104;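 active means versus positive control, 20 µM dose yields 30% or more activation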;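 further: 100% = tunicamycin at 10 µg/mL and 0% = DMSO only wells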
#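 Material: CHO-XBP1 cells stably carrying IRE1-XBP1-driven luciferase reporter / Amount: 1000 cells per well / Compound: 20 µM, 1% DMSO / Times: 6 h treatment, 37 °C / Detection: luciferase luminescence / Measure: % activation of reporter signal versus tunicamycin and DMSO controls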
# PvdQ acylase – P. aeruginosa PvdQ acylase inhibition | purified PvdQ acylase, fluorescence plate reader | inhibition, % at 10 µM | hit rate 0.063% among 340,000 | AID 488965; in the data active means inhibition above about 30%, passing the limit was not always enough;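 further: 0% = vehicle neutral wells and 100% = reference inhibitor wells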
# Starred values were filed as active, the others as inactive; x = not tested or not shown. The entries come from a sample that favours hits as a whole.
SMILES,UPR CHOP act,CHOP inhibitor,UPR XBP1 act,PvdQ acylase
Cc1cccc(Nc2nc(NCc3ccco3)nc(N)c2[N+](=O)[O-])c1,1,18,11,-6
CN1CCc2cccc3c2C1Cc1ccc(O)c(O)c1-3 (stereo not given),-1,74*,-6,-14
CC(C)(C)Nc1nc(SCc2ccccc2)nc(N2CCOCC2)n1,-3,74*,1,-8
O=C(NCCCN1CCOCC1)c1cc(Cl)ccc1OCc1ccccc1,-2,x,-8,-24
O=C(CN1C(=O)C2C3C=CC(C3)C2C1=O)N1CC(=O)N(CCc2ccccc2)C(=O)C1 (stereo not given),-5,74*,0,-7
CC(C)CC(=O)Nc1ccnn1C1CCN(C(=O)c2ccc(F)cc2Cl)CC1,1,x,-6,-4
CCOC(=O)N1CCC(NC(=O)CCS(=O)(=O)c2ccc3c(c2)CCN3C(=O)CC)CC1,3,13,-3,-3
CN(C)CCCNC(=O)c1ccccn1,-1,-10,1,1
Cc1ccccc1CSc1nc(-c2ccccc2)cc(=O)[nH]1,1,87*,-2,-11
CC(C)[C@H](NC(=O)c1ccccc1)C(=O)OCC(=O)c1ccc2c(c1)NC(=O)CO2,3,23,-4,-11
O=C(NC1CCCC1)C(c1ccsc1)N(CCc1ccccc1)C(=O)Cc1cccs1 (stereo not given),2,30,1,-5
CCc1ccc(Cn2nnc(C(=O)Nc3cccc(C)c3)c2N)cc1,1,71*,-2,-6
CCOC(=O)N1CCN(c2ncnc3c2[nH]c2ccc(F)cc23)CC1,4,71*,2,-13
CCCCCCN(C(=O)CCCN1C(=O)NC(c2ccc([N+](=O)[O-])cc2)C(C(=O)OCc2ccccc2)=C1C)C(C)C(=O)NCCCC (stereo not given),13,x,6,-17
CCCCC1=CC2=C(c3ccco3)C(=O)C(C)(OC(=O)c3ccc(OC)cc3)C(=O)C2=CN1CCOC (stereo not given),3,-199,3,0
O=C(CSc1nc2ccccc2o1)Nc1nc2ccc(Br)cc2s1,2,93*,3,-17
CC(C)=C1C2CCC1C1C(=O)N(NC(=O)COc3ccc(Cl)c(C)c3)C(=O)C21 (stereo not given),-2,71*,1,-12
CC(C)(C)c1ccc(C(=O)CSc2nc3ccccc3c(=O)[nH]2)cc1,-1,75*,0,-8
CCOc1cc(Cl)c(NC(C)=O)cc1OCC,4,1,1,-7
Nc1ncnc2c1ncn2[C@@H]1O[C@H](CNC(=O)[C@@H]2CCCN2S(=O)(=O)c2ccc(F)cc2)[C@@H](O)[C@H]1O,-1,x,4,-19
Cc1cc(C(=O)CSc2nc(N)cc(=O)[nH]2)c(C)n1CC1CCCO1 (stereo not given),2,x,-2,-1
O=[N+]([O-])c1ccccc1N/N=C/c1cccc(O)c1O,11,71*,-1,0
CC(C)C[C@H](N)CSSC[C@@H](N)CC(C)C,x,5,x,x
CN=c1scc(-c2cccs2)n1/N=C/c1ccccc1O,-10,94*,-6,3
O=C1C=C(c2ccccc2)OC(c2ccccc2)O1 (stereo not given),2,-19,-2,47*
SMILES,UPR CHOP act,CHOP inhibitor,UPR XBP1 act,PvdQ acylase
Nc1nonc1-n1nnc(C(=O)N/N=C/c2ccc(Br)cc2)c1CN1CCOCC1,3,x,-2,-5
O=C(Nc1ccc(S(=O)(=O)Nc2ncccn2)cc1)C12CC3CC(CC(Cl)(C3)C1)C2,4,x,-3,-5
O=C1/C(=C/c2ccc([N+](=O)[O-])cc2)C=C(c2ccccc2)N1c1ccc(O)cc1,16,81*,13,-4
Cc1cc(NC(=O)CC2CCCC2)n(-c2nc3ccccc3[nH]2)n1,0,85*,13,-3
O=C(COC(=O)/C=C/c1ccccc1Cl)NC(=O)Cc1ccccc1,2,50,-4,3
CCc1ccc2c(c1)C1(NN=C(c3ccc(C)cc3)S1)C(=O)N2 (stereo not given),2,88*,1,-5
CC(C)c1nc(NCc2ccccc2)c(C#N)c2c1CCCC2,2,-4,4,-14
CC1CCN(C(=O)COC(=O)c2ccc3c(c2)OCO3)CC1,5,19,3,-6
Nc1ncnc2c1ncn2[C@@H]1O[C@H](C(=O)NC2CC2)[C@H](O)C1O (stereo not given in full),x,-19,x,x
CC(C)(Oc1ccc(Cl)cc1)C(=O)OCn1nnc2ccccc2c1=O,0,78*,-1,-15
CCOc1cccc(CNCCSc2nnnn2C)c1,0,-4,-3,-8
CC(C)Nc1ncnc2ccc(Br)cc12,-2,79*,-2,-1
CCCCNC(=S)N(C)/N=C/c1c(C)[nH]c2ccccc12,3,72*,-1,-9
c1ccc(CC2CCN(c3ncnc4sccc34)CC2)cc1,x,74*,x,-2
Cc1ccccc1Cn1c(=O)n(Cc2ccco2)c(=O)c2ccccc21,-1,88*,0,0
O=C1Nc2ccc(Br)cc2/C1=C/C1CC=CCC1 (stereo not given),2,95*,-2,4
CC(=O)N1CCN(Cc2nc3cc(NC(=O)c4cccs4)ccc3n2C)CC1,-1,x,-1,-9
CC1(C)Cc2nc3oc4c(=O)n(CC(=O)Nc5ccc(Cl)cc5)cnc4c3cc2CO1,2,95*,-1,-16
Cc1cc(NC(=O)c2ccc([N+](=O)[O-])cc2)n(C)n1,1,6,2,-3
CCCn1c(SCc2ccc(Cl)cc2)nc2c1c(=O)[nH]c(=O)n2C,1,82*,19,-1
O=C1O/C(=C/c2ccccc2)N=C1c1ccccc1,1,87*,-2,8
O=C1CC(Sc2nnc(-c3ccccc3)o2)C(=O)N1c1ccccc1 (stereo not given),15,37,-6,5
c1ccc(-c2nnc(N3CCCC3)nc2-c2ccccc2)cc1,0,x,-1,4
COc1cccc(-n2c(SCC(=O)Nc3cc(C)on3)nc3ccccc3c2=O)c1,3,-2,3,-8
O=C(NCCCn1ccnc1)/C(=C\c1cccnc1)NC(=O)c1ccccc1F,1,3,0,-8
SMILES,UPR CHOP act,CHOP inhibitor,UPR XBP1 act,PvdQ acylase
NC(=O)c1ccc(C(F)(F)F)n(Cc2ccccc2Cl)c1=O,-1,92*,-2,-2
CC(C)c1ccc(NC(=O)C(=O)C2C(=O)Nc3ccccc32)cc1 (stereo not given),2,74*,1,16
O=C(Nc1cccc(C(=O)O)c1)/C(=C/c1ccc([N+](=O)[O-])cc1)NC(=O)c1ccccc1,-2,22,-5,4
Cc1cc(C(F)(F)F)nc(-n2cc(-c3ccccc3)nn2)n1,-2,-19,4,4
COc1ccc(-c2n(CC(=O)OC3CC(C)CCC3C(C)C)c3ccccc3[n+]2C)cc1 (stereo not given),x,87*,x,-11
NCCCC[C@@H]1NC(=O)c2cc([N+](=O)[O-])cc(I)c2SC[C@@H](C(=O)NCC(N)=O)NC(=O)CNC1=O,-1,-3,-1,10
O=C(Nc1nnc(-c2ccc3c(c2)CCCC3)o1)C1CCCCC1,1,84*,6,2
CCOC(=O)N1CCN(c2ncnc3c2[nH]c2ccc(OC)cc23)CC1,0,28,1,-2
COc1cc(OC)cc(C(=O)NC(=S)NNC(=O)[C@H]2C[C@@H]2c2ccccc2)c1,2,8,-4,-10
O=C(O)C1CCCN(S(=O)(=O)c2ccc(-c3ccc(=O)[nH]n3)s2)C1 (stereo not given),0,x,-3,1
